Measured values published in PubChem BioAssay AID493196 (Broad Institute, 2011).
Records with an inconclusive call do not appear. Active and inactive are the calls of the source.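 Rule for the calls: active = every repeat test active, with falling signal and half-maximal dose at most ten times the top dose; inconclusive = repeat tests disagree, or a weak flat or poor fit; inactive = all tests inactive, including signal shifting the wrong way.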

Experiments:
[1] = tested on: HMLE_sh_eGFP viability, CellTiter-Glo luminescence, 72 h; experiment: cytotoxicity in control HMLE_sh_eGFP cells, dose response, counter-screen for breast cancer stem cell project, cell-based, luminescence, dry powder, set 3 (AID 493196)
Procedure, shortened: (§1)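 Medium: serum-free CSC screening medium / System: HMLE_sh_eGFP counterscreen cell line / Technique: CellTiter-Glo luminescence / Control set: DMSO neutral, puromycin 160 µM positive / Times: ≥4 h attachment, ~70–74 h exposure, 37 °C, 5% CO2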

[2] = as above; settings: HMLE_sh_eGFP viability, CellTiter-Glo luminescence, 72 h; at 19.5 µM (top of the series)
Procedure, shortened: as §1

SMILES | AC50 [1] [µM] | activity change, negative = cytotoxic [2]
CN(c1ccccc1)S(=O)(=O)c1ccc(-c2ccccc2)cc1 | 14.4 | –
COC(=O)c1c(NC(=O)c2ccccc2)sc2c1CC(C)(C)OC2 | 13.4 | –
O=C1NC(=Nc2ccc(Cl)cc2)SC1Cc1cccc(Cl)c1Cl (stereo not drawn) | 14.5 | –
CC(=O)c1cccc(NS(=O)(=O)c2cc(-c3cnc(C4CC4)o3)ccc2C)c1 | 2.67 | –
CCN1C(=O)/C(=C\N2CCN(c3cccc(Cl)c3)CC2)SC1=S | 11.8 | –
C/C(=N\NC(=O)c1cc(-c2cccc([N+](=O)[O-])c2)n[nH]1)c1ccccc1O | 3.52 | –
CC(C)(C)c1ccc2c(c1)OC(C(=O)NN=Cc1ccc[nH]1)CO2 (mixture of isomers) | 19.6 | –
Cc1onc(-c2ccccc2)c1C(=O)Nc1sc2c(c1C#N)CCC(C)C2 (stereo not drawn) | 6.9 | –
Nc1cc(Cl)ccc1Oc1ccc2ccccc2c1 | 9.73 | –
Cc1ccc2nc(NC(=O)c3cccc(-c4cc5ccccc5oc4=O)c3)sc2c1 | 1.85 | –
CCCCCCc1cc2cc(S(=O)(=O)c3ccc(Cl)cc3)c(=O)oc2cc1O | 0.965 | –
O=C(c1ccccc1)c1coc2ccc(O)c(Br)c12 | – | 1.2% (inactive)
O=C(Nc1ccccc1N1CCCC1)c1cccc(-c2cc3ccccc3oc2=O)c1 | 7.97 | –
